Data taken from ChEMBL document CHEMBL4689842, “EUbOPEN Chemogenomics Library wave 1” (2021).

Tested on: U2OS
Assay: Multiplex assay against U2OS
Format: toxicity, cell-based
Conditions: human
Method in brief: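 Per cents of healthy-nucleus cells form the tubulin, mitochondrial-mass and membrane-permeability phenotype values. Live cells were stained at seeding with Hoechst33342, BioTracker Green Microtubule Cytoskeleton Dye, MitoTracker Red and Annexin V Alexa Fluor 680. After compound addition they were imaged on a CQ1 microscope at 37°C and 5% CO2, and CellPathfinder machine-learning gating split them into Hoechst high-intensity objects or normal cells, normal cells into healthy, pyknosed or fragmented nuclei, and pyknosed cells into mitotic or apoptotic.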

[1] = 12 h, 1 µM, compound concentration 1 uM, replicate 1
[2] = 12 h, 1 µM, compound concentration 1 uM, replicate 2
[3] = 12 h, 10 µM, compound concentration 10 uM, replicate 1
[4] = 12 h, 10 µM, compound concentration 10 uM, replicate 2
[5] = 24 h, 1 µM, compound concentration 1 uM, replicate 1
[6] = 24 h, 1 µM, compound concentration 1 uM, replicate 2
[7] = 24 h, 10 µM, compound concentration 10 uM, replicate 1
[8] = 24 h, 10 µM, compound concentration 10 uM, replicate 2
[9] = 48 h, 1 µM, compound concentration 1 uM, replicate 1
[10] = 48 h, 1 µM, compound concentration 1 uM, replicate 2
[11] = 48 h, 10 µM, compound concentration 10 uM, replicate 1
[12] = 48 h, 10 µM, compound concentration 10 uM, replicate 2

C=C1/C(=C\C=C2/CCC[C@]3(C)[C@@H]([C@H](C)/C=C/[C@H](C)C(C)C)CC[C@@H]23)C[C@@H](O)C[C@@H]1O [DOXERCALCIFEROL]
Population Apoptotic (%) [1]: 38% | Population Fragmented Nuclei (%) [1]: 9% | Population Healthy Nuclei (%) [1]: 82% | Population Hoechst High Intensity Objects (%) [1]: 6% | Population Membrane Permeable-Phenotype (%) [1]: 5% | Population Mitochondria Different-Phenotype (%) [1]: 11% | Population Mitotic Cells (%) [1]: 61% | Population Normal (%) [1]: 93% | Population Pyknosed Nuclei (%) [1]: 8% | Population Tubulin-Different-Phenotype (%) [1]: 17% | Total Cell Count [1]: 2 | Population Apoptotic (%) [2]: 40% | Population Fragmented Nuclei (%) [2]: 1% | Population Healthy Nuclei (%) [2]: 90% | Population Hoechst High Intensity Objects (%) [2]: 1% | Population Mitochondria Different-Phenotype (%) [2]: 14% | Population Mitotic Cells (%) [2]: 60% | Population Normal (%) [2]: 98% | Population Tubulin-Different-Phenotype (%) [2]: 9% | Total Cell Count [2]: 111 | Population Apoptotic (%) [3]: 36% | Population Fragmented Nuclei (%) [3]: 20% | Population Healthy Nuclei (%) [3]: 60% | Population Hoechst High Intensity Objects (%) [3]: 9% | Population Membrane Permeable-Phenotype (%) [3]: 8% | Population Mitochondria Different-Phenotype (%) [3]: 17% | Population Mitotic Cells (%) [3]: 63% | Population Normal (%) [3]: 90% | Population Pyknosed Nuclei (%) [3]: 19% | Population Tubulin-Different-Phenotype (%) [3]: 8% | Total Cell Count [3]: 160 | Population Apoptotic (%) [4]: 0% | Population Fragmented Nuclei (%) [4]: 27% | Population Healthy Nuclei (%) [4]: 67% | Population Hoechst High Intensity Objects (%) [4]: 6% | Population Membrane Permeable-Phenotype (%) [4]: 2% | Population Mitochondria Different-Phenotype (%) [4]: 21% | Population Mitotic Cells (%) [4]: 100% | Population Normal (%) [4]: 93% | Population Pyknosed Nuclei (%) [4]: 5% | Population Tubulin-Different-Phenotype (%) [4]: 13% | Total Cell Count [4]: 61 | Population Apoptotic (%) [5]: 7% | Population Fragmented Nuclei (%) [5]: 8% | Population Healthy Nuclei (%) [5]: 84% | Population Hoechst High Intensity Objects (%) [5]: 2% | Population Membrane Permeable-Phenotype (%) [5]: 3% | Population Mitochondria Different-Phenotype (%) [5]: 8% | Population Mitotic Cells (%) [5]: 92% | Population Normal (%) [5]: 97% | Population Pyknosed Nuclei (%) [5]: 6% | Population Tubulin-Different-Phenotype (%) [5]: 9% | Total Cell Count [5]: 1 | Population Apoptotic (%) [6]: 42% | Population Fragmented Nuclei (%) [6]: 5% | Population Healthy Nuclei (%) [6]: 86% | Population Hoechst High Intensity Objects (%) [6]: 4% | Population Membrane Permeable-Phenotype (%) [6]: 4% | Population Mitochondria Different-Phenotype (%) [6]: 7% | Population Mitotic Cells (%) [6]: 57% | Population Normal (%) [6]: 95% | Population Pyknosed Nuclei (%) [6]: 8% | Population Tubulin-Different-Phenotype (%) [6]: 14% | Total Cell Count [6]: 157 | Population Apoptotic (%) [7]: 56% | Population Fragmented Nuclei (%) [7]: 43% | Population Healthy Nuclei (%) [7]: 18% | Population Hoechst High Intensity Objects (%) [7]: 23% | Population Membrane Permeable-Phenotype (%) [7]: 11% | Population Mitochondria Different-Phenotype (%) [7]: 26% | Population Mitotic Cells (%) [7]: 43% | Population Normal (%) [7]: 76% | Population Pyknosed Nuclei (%) [7]: 37% | Population Tubulin-Different-Phenotype (%) [7]: 7% | Total Cell Count [7]: 197 | Population Apoptotic (%) [8]: 33% | Population Fragmented Nuclei (%) [8]: 25% | Population Healthy Nuclei (%) [8]: 70% | Population Hoechst High Intensity Objects (%) [8]: 3% | Population Membrane Permeable-Phenotype (%) [8]: 1% | Population Mitochondria Different-Phenotype (%) [8]: 16% | Population Mitotic Cells (%) [8]: 66% | Population Normal (%) [8]: 96% | Population Pyknosed Nuclei (%) [8]: 4% | Population Tubulin-Different-Phenotype (%) [8]: 13% | Total Cell Count [8]: 83 | Population Apoptotic (%) [9]: 21% | Population Fragmented Nuclei (%) [9]: 4% | Population Healthy Nuclei (%) [9]: 89% | Population Hoechst High Intensity Objects (%) [9]: 2% | Population Membrane Permeable-Phenotype (%) [9]: 2% | Population Mitochondria Different-Phenotype (%) [9]: 13% | Population Mitotic Cells (%) [9]: 78% | Population Normal (%) [9]: 97% | Population Pyknosed Nuclei (%) [9]: 6% | Population Tubulin-Different-Phenotype (%) [9]: 10% | Total Cell Count [9]: 5 | Population Apoptotic (%) [10]: 42% | Population Healthy Nuclei (%) [10]: 90% | Population Hoechst High Intensity Objects (%) [10]: 1% | Population Membrane Permeable-Phenotype (%) [10]: 0% | Population Mitotic Cells (%) [10]: 57% | Population Normal (%) [10]: 98% | Population Pyknosed Nuclei (%) [10]: 5% | Population Tubulin-Different-Phenotype (%) [10]: 11% | Total Cell Count [10]: 235 | Population Apoptotic (%) [11]: 47% | Population Fragmented Nuclei (%) [11]: 53% | Population Healthy Nuclei (%) [11]: 16% | Population Hoechst High Intensity Objects (%) [11]: 18% | Population Membrane Permeable-Phenotype (%) [11]: 25% | Population Mitochondria Different-Phenotype (%) [11]: 29% | Population Mitotic Cells (%) [11]: 52% | Population Normal (%) [11]: 81% | Population Pyknosed Nuclei (%) [11]: 30% | Population Tubulin-Different-Phenotype (%) [11]: 25% | Total Cell Count [11]: 316 | Population Apoptotic (%) [12]: 22% | Population Fragmented Nuclei (%) [12]: 12% | Population Healthy Nuclei (%) [12]: 79% | Population Hoechst High Intensity Objects (%) [12]: 3% | Population Membrane Permeable-Phenotype (%) [12]: 2% | Population Mitochondria Different-Phenotype (%) [12]: 22% | Population Mitotic Cells (%) [12]: 77% | Population Normal (%) [12]: 96% | Population Pyknosed Nuclei (%) [12]: 8% | Population Tubulin-Different-Phenotype (%) [12]: 28% | Total Cell Count [12]: 127
